Laboratory results: ChEMBL document CHEMBL3091449, “Synthesis and antimicrobial profile of N-substituted imidazolium oximes and their monoquaternary salts against multidrug resistant bacteria” (2013)
≈ marks a conversion by molar mass, not a printed value.

Columns and labels:
Format in all cases: functional
Aeromonas caviae [1] = assay: Antibacterial activity against TEM-1/CTX-M-15 expressing Aeromonas caviae isolate 260 after 18 to 24 hrs by two-fold broth microdilution assay
Method in brief: (§1)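 CLSI two-fold broth microdilution was used. Compounds were dissolved in DMSO, brought to 10 mg/mL in medium, then serially diluted in Mueller Hinton broth over 400–0.09 µg/mL. Overnight MHB cultures were diluted to 10^6 CFU/mL, and 10 µL was added per well. Plates were incubated 18–24 h at 37 °C, then 0.2 mg/mL INT was added for 30 min at 37 °C. MIC was the lowest concentration with no visible growth or pink colour, triplicate.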

Escherichia coli [2] = assay: Antibacterial activity against […] expressing Escherichia coli isolate 4024 after 18 to 24 hrs by two-fold broth microdilution assay
Method in brief: (§2)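 CLSI two-fold broth microdilution. Compounds dissolved in DMSO, 10 mg/mL stock, serially diluted to 400–0.09 µg/mL in Mueller Hinton broth. Wells inoculated with 10^6 CFU/mL bacteria and incubated 18–24 h at 37 °C. 0.2 mg/mL INT added for 30 min. MIC taken as the lowest concentration with no visible growth or pink colour. Triplicate.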

Klebsiella pneumoniae [3] = assay: Antibacterial activity against TEM-1/SHV-12 expressing Klebsiella pneumoniae isolate 303 after 18 to 24 hrs by two-fold broth microdilution assay; method in brief: as §1
Escherichia coli [4] = assay: Antibacterial activity against TEM-1/SHV-12 expressing Escherichia coli isolate 237 after 18 to 24 hrs by two-fold broth microdilution assay; method in brief: as §2
[5] = test system: Stenotrophomonas maltophilia; assay: Antibacterial activity against […] expressing Stenotrophomonas maltophilia isolate 125 after 18 to 24 hrs by two-fold broth microdilution assay; method in brief: as §1
Pseudomonas aeruginosa [6] = assay: Antibacterial activity against GIM-1 expressing Pseudomonas aeruginosa isolate 197 after 18 to 24 hrs by two-fold broth microdilution assay; method in brief: as §1
Kluyvera intermedia = assay: Antibacterial activity against TEM-1/SHV-12/[…] expressing Enterobacter intermedius isolate 243 after 18 to 24 hrs by two-fold broth microdilution assay; method in brief: as §1
Aeromonas hydrophila [7] = assay: Antibacterial activity against TEM-1/SHV-12 expressing Aeromonas hydrophila isolate 268 after 18 to 24 hrs by two-fold broth microdilution assay; method in brief: as §1
Enterobacter cloacae [8] = assay: Antibacterial activity against TEM-1/CTX-M-15 expressing Enterobacter cloacae isolate 62 after 18 to 24 hrs by two-fold broth microdilution assay
Escherichia coli [9] = assay: Antibacterial activity against […] expressing Escherichia coli isolate 235 after 18 to 24 hrs by two-fold broth microdilution assay; method in brief: as §2
Aeromonas caviae [10] = assay: Antibacterial activity against […] expressing Aeromonas caviae isolate 258 after 18 to 24 hrs by two-fold broth microdilution assay; method in brief: as §1
Acinetobacter baumannii = assay: Antibacterial activity against SIM-1 expressing Acinetobacter baumannii isolate 170 after 18 to 24 hrs by two-fold broth microdilution assay; method in brief: as §2
Enterobacter cloacae [11] = assay: Antibacterial activity against TEM-1/SHV-12 expressing Enterobacter cloacae isolate 306 after 18 to 24 hrs by two-fold broth microdilution assay
Enterobacter cloacae [12] = assay: Antibacterial activity against CTX-15 expressing Enterobacter cloacae isolate 51 after 18 to 24 hrs by two-fold broth microdilution assay
Staphylococcus aureus [13] = assay: Antibacterial activity against Staphylococcus aureus ATCC 25923 after 18 to 24 hrs by two-fold broth microdilution assay; method in brief: as §1
Staphylococcus aureus [14] = assay: Antibacterial activity against Staphylococcus aureus ATCC 25923 assessed as diameter of zone of inhibition at 250 ug/disc after 24 hrs by disc diffusion method; details: ATCC 25923, 24 h, read-out: DIZ
Method in brief: (§3)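 Bacteria were grown overnight at 37 °C in TSB to about 10^6 cfu/mL, and 100 µL was spread on Mueller Hinton agar. Sterile 6 mm discs were each loaded with 25 µL of a 10 mg/mL stock in 96% ethanol, giving 250 µg/disc. Ethanol served as the negative control. Plates were incubated 24 h at 37 °C. Inhibition zone diameter was measured including the disc, in triplicate, as mean ± SE.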

Enterococcus faecalis [15] = assay: Antibacterial activity against Enterococcus faecalis ATCC 29212 after 18 to 24 hrs by two-fold broth microdilution assay; method in brief: as §1
Pseudomonas aeruginosa [16] = assay: Antibacterial activity against Pseudomonas aeruginosa FNSST 982 assessed as diameter of zone of inhibition at 250 ug/disc after 24 hrs by disc diffusion method; details: FNSST 982, 24 h, read-out: DIZ; method in brief: as §3
Clostridium perfringens [17] = assay: Antibacterial activity against Clostridium perfringens FNSST 4999 after 18 to 24 hrs by two-fold broth microdilution assay; method in brief: as §2
Enterococcus faecalis [18] = assay: Antibacterial activity against Enterococcus faecalis ATCC 29212 assessed as diameter of zone of inhibition at 250 ug/disc after 24 hrs by disc diffusion method; details: ATCC 29212, 24 h, read-out: DIZ; method in brief: as §3
Aeromonas hydrophila [19] = assay: Antibacterial activity against Aeromonas hydrophila FNSST 014 assessed as diameter of zone of inhibition at 250 ug/disc after 24 hrs by disc diffusion method; details: FNSST 014, 24 h, read-out: DIZ; method in brief: as §3
Aspergillus fumigatus = assay: Antifungal activity against Aspergillus fumigatus FNSST 3833 assessed as diameter of zone of inhibition at 250 ug/disc after 72 hrs by disc diffusion method; details: FNSST 3833, 72 h, read-out: DIZ
Method in brief: (§4)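 Fungi were grown overnight at 30 °C in Sabouraud dextrose broth to 10^4 cfu/mL, and 100 µL was spread on Sabouraud dextrose agar. 6 mm discs carried 250 µg (25 µL of a 10 mg/mL stock in 96% ethanol), with ethanol as the negative control. Incubation was at 30 °C for 48 h (yeast) or 72 h (molds). Zone diameter was read including the disc, in triplicate, mean ± SE.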

Bacillus cereus [20] = assay: Antibacterial activity against Bacillus cereus ATCC 11778 assessed as diameter of zone of inhibition at 250 ug/disc after 24 hrs by disc diffusion method; details: ATCC 11778, 24 h, read-out: DIZ; method in brief: as §3
Escherichia coli [21] = assay: Antibacterial activity against Escherichia coli FNSST 982 assessed as diameter of zone of inhibition at 250 ug/disc after 24 hrs by disc diffusion method; details: FNSST 982, 24 h, read-out: DIZ; method in brief: as §3
Escherichia coli [22] = assay: Antibacterial activity against Escherichia coli FNSST 982 after 18 to 24 hrs by two-fold broth microdilution assay; method in brief: as §1
Aeromonas hydrophila [23] = assay: Antibacterial activity against Aeromonas hydrophila FNSST 014 after 18 to 24 hrs by two-fold broth microdilution assay; method in brief: as §1
Klebsiella pneumoniae [24] = assay: Antibacterial activity against Klebsiella pneumoniae FNSST 011 assessed as diameter of zone of inhibition at 250 ug/disc after 24 hrs by disc diffusion method; details: FNSST 011, 24 h, read-out: DIZ; method in brief: as §3
Talaromyces funiculosus = assay: Antifungal activity against Penicillium funiculosum FNSST 3724 assessed as diameter of zone of inhibition at 250 ug/disc after 72 hrs by disc diffusion method; details: FNSST 3724, 72 h, read-out: DIZ; method in brief: as §4
Klebsiella pneumoniae [25] = assay: Antibacterial activity against Klebsiella pneumoniae FNSST 011 after 18 to 24 hrs by two-fold broth microdilution assay; method in brief: as §1
Pseudomonas aeruginosa [26] = assay: Antibacterial activity against Pseudomonas aeruginosa FNSST 982 after 18 to 24 hrs by two-fold broth microdilution assay; method in brief: as §1
Bacillus cereus [27] = assay: Antibacterial activity against Bacillus cereus ATCC 11778 after 18 to 24 hrs by two-fold broth microdilution assay; method in brief: as §1
Candida albicans = assay: Antifungal activity against Candida albicans ATCC 10231 assessed as diameter of zone of inhibition at 250 ug/disc after 48 hrs by disc diffusion method; details: ATCC 10231, 48 h, read-out: DIZ; method in brief: as §4
Clostridium perfringens [28] = assay: Antibacterial activity against Clostridium perfringens FNSST 4999 assessed as diameter of zone of inhibition at 250 ug/disc after 24 hrs by disc diffusion method; details: FNSST 4999, 24 h, read-out: DIZ
Method in brief: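 Disc diffusion per CLSI: 100 µL of 10^6 cfu/mL bacterial suspension spread on Mueller Hinton agar. 6 mm discs loaded with 25 µL of 10 mg/mL compound stock in 96% ethanol (250 µg/disc); ethanol as negative control. Incubated 24 h at 37 °C. Inhibition zone diameter measured in mm including the disc, triplicate, reported as mean ± SE.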

| Structure (SMILES) | MIC (Aeromonas caviae [1]) [µg/mL] | MIC (Escherichia coli [2]) [µg/mL] | MIC (Klebsiella pneumoniae [3]) [µg/mL] | MIC (Escherichia coli [4]) [µg/mL] | MIC [5] [µg/mL] | MIC (Pseudomonas aeruginosa [6]) [µg/mL] | MIC (Kluyvera intermedia) [µg/mL] | MIC (Aeromonas hydrophila [7]) [µg/mL] | MIC (Enterobacter cloacae [8]) [µg/mL] | MIC (Escherichia coli [9]) [µg/mL] | MIC (Aeromonas caviae [10]) [µg/mL] | MIC (Acinetobacter baumannii) [µg/mL] | MIC (Enterobacter cloacae [11]) [µg/mL] | MIC (Enterobacter cloacae [12]) [µg/mL] | MIC (Staphylococcus aureus [13]) [µg/mL] | zone of inhibition at 250 µg/disc (Staphylococcus aureus [14]) [mm] | MIC (Enterococcus faecalis [15]) [µg/mL] | zone of inhibition at 250 µg/disc (Pseudomonas aeruginosa [16]) [mm] | MIC (Clostridium perfringens [17]) [µg/mL] | zone of inhibition at 250 µg/disc (Enterococcus faecalis [18]) [mm] | other results |
| --- | --- | --- | --- | --- | --- | --- | --- | --- | --- | --- | --- | --- | --- | --- | --- | --- | --- | --- | --- | --- | --- |
| C[C@@H](O)[C@H]1C(=O)N2C(C(=O)O)=C(S[C@@H]3CN[C@H](C(=O)N(C)C)C3)[C@H](C)[C@H]12 [MEROPENEM] | 1 (≈ 2.61 µM) | 0.12 (≈ 0.313 µM) | 0.12 (≈ 0.313 µM) | 1 (≈ 2.61 µM) | 128 (≈ 334 µM) | > 8 | 0.12 (≈ 0.313 µM) | 0.06 (≈ 0.156 µM) | 0.5 (≈ 1.3 µM) | 0.12 (≈ 0.313 µM) | 0.125 (≈ 0.326 µM) | 16 (≈ 41.7 µM) | 0.25 (≈ 0.652 µM) | 0.25 (≈ 0.652 µM) | – | – | – | – | – | – | – |
| O/N=C/c1nccn1-c1ccc(F)cc1 | – | – | – | – | – | – | – | – | – | – | – | – | – | – | 100 (≈ 487 µM) | 12.4 | 25 (≈ 122 µM) | 9.8 | 100 (≈ 487 µM) | 12.2 | zone of inhibition at 250 µg/disc (Aeromonas hydrophila [19]): 15.3 mm; zone of inhibition at 250 µg/disc (Aspergillus fumigatus): 15 mm; zone of inhibition at 250 µg/disc (Bacillus cereus [20]): 14 mm; zone of inhibition at 250 µg/disc (Escherichia coli [21]): 14.8 mm; MIC (Escherichia coli [22]): 25 µg/mL (≈ 122 µM); MIC (Aeromonas hydrophila [23]): 25 µg/mL (≈ 122 µM); zone of inhibition at 250 µg/disc (Klebsiella pneumoniae [24]): 10.3 mm; zone of inhibition at 250 µg/disc (Talaromyces funiculosus): 18.6 mm; MIC (Klebsiella pneumoniae [25]): 100 µg/mL (≈ 487 µM); MIC (Pseudomonas aeruginosa [26]): 50 µg/mL (≈ 244 µM); MIC (Bacillus cereus [27]): 50 µg/mL (≈ 244 µM); zone of inhibition at 250 µg/disc (Candida albicans): 18.9 mm; zone of inhibition at 250 µg/disc (Clostridium perfringens [28]): 8.6 mm |
| O=C(O)c1cn(C2CC2)c2cc(N3CCNCC3)c(F)cc2c1=O [CIPROFLOXACIN] | 1 (≈ 3.02 µM) | – | 2 (≈ 6.04 µM) | – | – | > 4 | 0.5 (≈ 1.51 µM) | 2 (≈ 6.04 µM) | – | – | 0.5 (≈ 1.51 µM) | 0.5 (≈ 1.51 µM) | – | – | – | – | – | – | – | – | – |
| O/N=C/c1n(Cc2ccccc2)cc[n+]1Cc1ccccc1.[Br-] | – | – | – | – | – | – | – | – | – | – | – | – | – | – | 12.5 | 14.2 | 12.5 | 12.4 | 25 | 17.1 | zone of inhibition at 250 µg/disc (Aeromonas hydrophila [19]): 17.1 mm; zone of inhibition at 250 µg/disc (Aspergillus fumigatus): 20.9 mm; zone of inhibition at 250 µg/disc (Bacillus cereus [20]): 15.5 mm; zone of inhibition at 250 µg/disc (Escherichia coli [21]): 14.2 mm; MIC (Escherichia coli [22]): 100 µg/mL; MIC (Aeromonas hydrophila [23]): 50 µg/mL; zone of inhibition at 250 µg/disc (Klebsiella pneumoniae [24]): 18.6 mm; zone of inhibition at 250 µg/disc (Talaromyces funiculosus): 17.6 mm; MIC (Klebsiella pneumoniae [25]): 42 µg/mL; MIC (Pseudomonas aeruginosa [26]): 62.5 µg/mL; MIC (Bacillus cereus [27]): 75 µg/mL; zone of inhibition at 250 µg/disc (Candida albicans): 20.9 mm; zone of inhibition at 250 µg/disc (Clostridium perfringens [28]): 18.3 mm |
| CN(C)[C@@H]1C(O)=C(C(N)=O)C(=O)[C@@]2(O)C(O)=C3C(=O)c4c(O)cccc4[C@@](C)(O)[C@H]3C[C@@H]12 [TETRACYCLINE] | 128 (≈ 288 µM) | 16 (≈ 36 µM) | 256 (≈ 576 µM) | 128 (≈ 288 µM) | 128 (≈ 288 µM) | > 8 | 16 (≈ 36 µM) | 8 (≈ 18 µM) | 16 (≈ 36 µM) | 32 (≈ 72 µM) | 64 (≈ 144 µM) | 64 (≈ 144 µM) | 16 (≈ 36 µM) | 64 (≈ 144 µM) | – | – | – | – | – | – | – |
